Experimental findings from ChEMBL document CHEMBL1131455, “5-HT3 antagonists derived from aminopyridazine-type muscarinic M1 agonists” (J Med Chem, 1998) are described below.

The target in assay [1] is T1, Serotonin 3 (5-HT3) receptor (Rattus norvegicus, UniProt P35563+Q9JJ16).
T1 sequence (P35563 whole entry): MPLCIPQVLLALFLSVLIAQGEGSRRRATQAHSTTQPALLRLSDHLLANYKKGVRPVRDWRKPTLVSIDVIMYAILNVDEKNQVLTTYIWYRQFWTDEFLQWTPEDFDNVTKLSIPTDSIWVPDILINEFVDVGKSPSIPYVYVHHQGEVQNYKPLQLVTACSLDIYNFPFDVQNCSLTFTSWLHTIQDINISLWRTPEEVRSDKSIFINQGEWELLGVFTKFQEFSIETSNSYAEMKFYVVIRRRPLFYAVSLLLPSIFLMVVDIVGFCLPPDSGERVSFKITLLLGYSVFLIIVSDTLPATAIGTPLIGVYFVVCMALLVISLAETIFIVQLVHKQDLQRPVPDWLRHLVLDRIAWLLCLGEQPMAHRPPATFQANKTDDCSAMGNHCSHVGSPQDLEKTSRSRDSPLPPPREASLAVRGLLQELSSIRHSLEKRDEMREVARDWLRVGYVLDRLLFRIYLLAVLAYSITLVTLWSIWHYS
T1 sequence (Q9JJ16 whole entry): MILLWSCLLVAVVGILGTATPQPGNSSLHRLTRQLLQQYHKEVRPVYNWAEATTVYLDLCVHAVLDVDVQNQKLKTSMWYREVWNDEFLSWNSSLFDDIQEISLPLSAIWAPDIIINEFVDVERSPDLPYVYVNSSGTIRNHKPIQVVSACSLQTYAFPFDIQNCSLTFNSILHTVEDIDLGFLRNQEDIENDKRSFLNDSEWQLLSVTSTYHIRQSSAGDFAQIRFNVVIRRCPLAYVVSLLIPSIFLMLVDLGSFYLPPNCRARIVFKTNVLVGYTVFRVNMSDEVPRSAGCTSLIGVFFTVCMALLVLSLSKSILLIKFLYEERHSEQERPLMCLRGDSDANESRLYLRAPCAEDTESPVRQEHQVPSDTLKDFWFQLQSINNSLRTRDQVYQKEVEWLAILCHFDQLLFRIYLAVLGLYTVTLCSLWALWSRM
Nature of the assay: Compound was evaluated for its binding affinity for 5-hydroxytryptamine 3 receptor by measuring displacement [3H]GR-65630 in rat cerebral cortex. Type of assay: tissue-based.

In assay [2] the target is T2, Muscarinic acetylcholine receptor M2 (Rattus norvegicus, UniProt P10980).
T2 sequence (P10980 whole entry): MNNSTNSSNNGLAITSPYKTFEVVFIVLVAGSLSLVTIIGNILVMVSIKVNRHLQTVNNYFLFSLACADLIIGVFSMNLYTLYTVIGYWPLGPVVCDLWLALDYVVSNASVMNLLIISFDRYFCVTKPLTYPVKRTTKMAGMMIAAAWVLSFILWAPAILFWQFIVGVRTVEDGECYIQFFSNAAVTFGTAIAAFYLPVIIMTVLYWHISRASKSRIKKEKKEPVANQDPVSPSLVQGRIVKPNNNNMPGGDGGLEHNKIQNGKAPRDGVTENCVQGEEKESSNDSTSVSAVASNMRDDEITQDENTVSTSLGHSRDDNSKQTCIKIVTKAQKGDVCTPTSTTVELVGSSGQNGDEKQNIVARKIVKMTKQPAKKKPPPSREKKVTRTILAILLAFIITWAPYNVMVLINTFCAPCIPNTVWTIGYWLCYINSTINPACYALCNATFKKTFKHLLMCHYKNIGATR
Kind of assay: Compound was evaluated for its binding affinity for Muscarinic acetylcholine receptor M2 by measuring displacement of [3H]- NMS ligand from rat cardiac cells. An outline of the steps:
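Adult rat cardiac cells homogenized 1:200 w/v in 50 mM sodium phosphate pH 7.4. Competition run with 0.2 nM [3H]NMS, 0.5 mg tissue and varying unlabeled ligand concentrations for 1 h at 37 °C. Bound separated by GF/C filtration. Atropine used for nonspecific binding.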

For assay [3], the target named is T1, Serotonin 3 (5-HT3) receptor. Kind of assay: Compound was evaluated for its binding affinity for 5-hydroxytryptamine 3 receptor by measuring displacement of [3H]granisetron from rat cerebral cortex. Type of assay: tissue-based. An outline of the steps:
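Male Sprague-Dawley rat cerebral cortex homogenized in cold 50 mM HEPES pH 7.5, then washed three times by centrifugation (48000g, 4 °C); roughly 2.5 mg protein/mL. […] Filters were presoaked 2 h in 0.3% polyethylenimine. Nonspecific binding defined with 100 nM zacopride; bound counted by liquid scintillation.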

Assay [4] addresses T3, Muscarinic acetylcholine receptor M1 (Rattus norvegicus, UniProt P08482).
T3 sequence (P08482 whole entry): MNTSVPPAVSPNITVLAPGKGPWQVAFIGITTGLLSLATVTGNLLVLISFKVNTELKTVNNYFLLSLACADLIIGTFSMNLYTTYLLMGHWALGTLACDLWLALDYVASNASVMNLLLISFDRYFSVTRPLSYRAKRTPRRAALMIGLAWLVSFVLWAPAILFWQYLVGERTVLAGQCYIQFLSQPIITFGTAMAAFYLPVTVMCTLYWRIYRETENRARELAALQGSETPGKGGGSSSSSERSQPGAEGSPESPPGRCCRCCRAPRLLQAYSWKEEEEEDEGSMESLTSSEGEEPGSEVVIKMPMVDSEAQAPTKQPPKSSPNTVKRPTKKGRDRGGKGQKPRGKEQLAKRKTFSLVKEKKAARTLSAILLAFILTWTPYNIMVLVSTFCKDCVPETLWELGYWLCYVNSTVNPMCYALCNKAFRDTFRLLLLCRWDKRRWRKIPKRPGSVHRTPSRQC
Nature of the assay: Compound was evaluated for its binding affinity for Muscarinic acetylcholine receptor M1 by measuring displacement of [3H]- pirenzepine from rat hippocampus. Type of assay: tissue-based. The method in brief: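 Adult rat hippocampus homogenized 1:200 w/v in 50 mM Na/K phosphate pH 7.4 with 1 mM EDTA and 0.1 mM PMSF. 0.5 mg tissue competed against [3H]pirenzepine (0.7-1 nM) for 2 h 30 min at 25 °C. Bound separated by filtration on 0.3% polyethylenimine-treated GF/C filters. Atropine defined nonspecific binding.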

Assay [5] has as its target Serotonin (5-HT) receptor. Kind of assay: Potency was evaluated on rabbit heart serotonergic receptors. Also on record: species or system Oryctolagus cuniculus.
Assay [6] addresses T1, Serotonin 3 (5-HT3) receptor. Nature of the assay: Compound was evaluated for its binding affinity for 5-hydroxytryptamine 3 receptor by measuring displacement [3H]GR-65630 in rat cerebral cortex. It is filed as tissue-based.

The compound `CN1[C@@H]2CC[C@H]1C[C@@H](OC(=O)c1cc(Cl)cc(Cl)c1)C2` [BEMESETRON] had a Ki in assay [1] of 0.054 µM.
`CN1CCN(c2ccc(-c3ccccc3)nn2)CC1`: the Ki in assay [2] was determined as 71 µM; in assay [4], 15.6 µM. Besides, the concentration for half-maximal inhibition (IC50) in assay [3] stood at 0.425 µM.
Regarding `CN1CCN(c2cc(-c3ccccc3)cnn2)CC1`, the Ki in assay [2] turned out to be 80 µM; in assay [4] it was 62 µM. The same compound yielded an IC50 in assay [3] of 0.036 µM.
On to `O=C(OC1C2CC3CC1N2CC3=O)c1c[nH]c2ccccc12` (configuration not stated), for which the pA2 in assay [5] is recorded as 9.8.
Compound `CCN(CC)CCNC(=O)c1cc(Cl)c(N)cc1OC` [METOCLOPRAMIDE] had a Ki in assay [1] of 0.348 µM.
With `CN1CCN(c2nncc3ccccc23)CC1`, the Ki amounted to 38 µM in assay [2] and 10 µM in assay [4]. The same compound showed an IC50 in assay [3] of 0.01 µM.
`CN1[C@@H]2CC[C@H]1C[C@@H](OC(=O)c1c[nH]c3ccccc13)C2` [TROPISETRON] displayed a Ki in assay [1] of 0.0032 µM.
`Cn1cc(-c2noc(C3CN4CCC3CC4)n2)c2ccccc21` (configuration not stated): the IC50 in assay [6] came to 0.0014 µM. That is a single-digit nanomolar value.
Regarding `CN1CCN(c2nnc(-c3ccccc3)c3ccccc23)CC1`, the results for the Ki in assay [2] and in assay [4] were 116 µM and 13 µM, respectively. Besides, the IC50 in assay [3] was determined as 0.37 µM.
